The source of these data is ChEMBL document CHEMBL1156486, “Discovery and characterization of a novel inhibitor of matrix metalloprotease-13 that reduces cartilage damage in vivo without joint fibroplasia side effects” (J Biol Chem, 2007).

The term pIC50 denotes −log10 of the IC50, conventionally taken in molar units.

pIC50: −log10 of the molar value.

One data set concerns the target Stromelysin-1 (Homo sapiens, UniProt P08254). The experiment in a line: Inhibition of MMP3 catalytic domain. The essentials: (§1)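 Buffer: 50 mM Hepes pH 7.0, 10 mM CaCl2, 1 mM DTNB, 0.005% Brij 35, 1% final DMSO. […] Initial rate read as A412 increase at 25 °C. At least triplicate inhibitor titrations. % of control activity fit to a sloped IC50 equation.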
The target in a further data set is T1, Matrilysin (Homo sapiens, UniProt P09237).
T1 sequence (P09237 whole entry): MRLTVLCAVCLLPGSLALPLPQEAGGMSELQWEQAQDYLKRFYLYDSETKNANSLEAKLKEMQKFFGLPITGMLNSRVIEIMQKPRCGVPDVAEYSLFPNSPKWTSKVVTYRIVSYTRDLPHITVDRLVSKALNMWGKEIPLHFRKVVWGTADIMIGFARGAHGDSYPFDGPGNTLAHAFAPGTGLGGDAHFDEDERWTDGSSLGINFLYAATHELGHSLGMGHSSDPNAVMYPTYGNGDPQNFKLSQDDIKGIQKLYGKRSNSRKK
The data set can be described thus: Inhibition of MMP7. The essentials:
as §1

Data set [1] addresses Matrix metalloproteinase-14 (Homo sapiens, UniProt P50281). The experiment in a line: Inhibition of MMP14 catalytic domain. The essentials:
as §1

Data set [2] addresses Macrophage metalloelastase (Homo sapiens, UniProt P39900). The data set can be described thus: Inhibition of MMP12 catalytic domain. The essentials:
as §1

The target in data set [3] is T2, Matrix metalloproteinase-17 (Homo sapiens, UniProt Q9ULZ9).
T2 sequence (Q9ULZ9 whole entry): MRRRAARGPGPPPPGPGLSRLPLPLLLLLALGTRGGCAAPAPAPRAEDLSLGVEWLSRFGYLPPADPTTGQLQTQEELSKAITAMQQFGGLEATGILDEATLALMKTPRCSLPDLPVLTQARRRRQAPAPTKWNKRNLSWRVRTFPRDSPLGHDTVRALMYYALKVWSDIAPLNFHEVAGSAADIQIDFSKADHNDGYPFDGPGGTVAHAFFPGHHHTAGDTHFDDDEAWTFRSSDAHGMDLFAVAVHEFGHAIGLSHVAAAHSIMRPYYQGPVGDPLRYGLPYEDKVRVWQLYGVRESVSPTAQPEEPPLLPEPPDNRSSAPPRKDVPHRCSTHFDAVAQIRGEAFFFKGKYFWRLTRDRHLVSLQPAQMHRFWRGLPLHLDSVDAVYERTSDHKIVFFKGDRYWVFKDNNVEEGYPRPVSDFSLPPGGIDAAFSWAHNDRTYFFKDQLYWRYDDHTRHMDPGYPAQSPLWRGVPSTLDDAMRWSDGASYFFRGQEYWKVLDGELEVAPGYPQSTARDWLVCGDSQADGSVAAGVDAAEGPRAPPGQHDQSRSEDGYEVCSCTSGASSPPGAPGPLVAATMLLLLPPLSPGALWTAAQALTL
The data set can be described thus: Inhibition of MMP17 catalytic domain. The essentials: as §1

The target of the next data set is Collagenase 3 (Homo sapiens, UniProt P45452).
In a further data set the target is T3, Interstitial collagenase (Homo sapiens, UniProt P03956).
T3 sequence (P03956 whole entry): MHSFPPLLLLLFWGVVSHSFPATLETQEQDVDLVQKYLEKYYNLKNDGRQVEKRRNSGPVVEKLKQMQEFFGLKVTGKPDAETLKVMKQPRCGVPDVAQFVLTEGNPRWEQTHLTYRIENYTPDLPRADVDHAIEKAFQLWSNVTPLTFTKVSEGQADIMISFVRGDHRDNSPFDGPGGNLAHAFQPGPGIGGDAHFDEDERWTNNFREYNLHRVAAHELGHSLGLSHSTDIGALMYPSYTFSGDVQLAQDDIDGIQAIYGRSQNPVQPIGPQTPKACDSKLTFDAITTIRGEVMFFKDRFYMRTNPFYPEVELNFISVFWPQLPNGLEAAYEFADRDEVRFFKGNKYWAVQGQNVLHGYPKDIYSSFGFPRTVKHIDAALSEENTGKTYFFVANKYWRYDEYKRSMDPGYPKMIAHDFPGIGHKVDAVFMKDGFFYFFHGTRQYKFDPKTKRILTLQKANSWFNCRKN
The experiment in a line: Inhibition of MMP1.

Data set [4] has as its target 72 kDa type IV collagenase (Homo sapiens, UniProt P08253). The data set can be described thus: Inhibition of MMP2.
A further data set concerns the target Neutrophil collagenase (Homo sapiens, UniProt P22894). The data set can be described thus: Inhibition of MMP8 catalytic domain.
For data set [5], the target named is Matrix metalloproteinase-9 (Homo sapiens, UniProt P14780). The data set can be described thus: Inhibition of MMP9.
Chain of Matrix metalloproteinase-9 (P14780 whole entry): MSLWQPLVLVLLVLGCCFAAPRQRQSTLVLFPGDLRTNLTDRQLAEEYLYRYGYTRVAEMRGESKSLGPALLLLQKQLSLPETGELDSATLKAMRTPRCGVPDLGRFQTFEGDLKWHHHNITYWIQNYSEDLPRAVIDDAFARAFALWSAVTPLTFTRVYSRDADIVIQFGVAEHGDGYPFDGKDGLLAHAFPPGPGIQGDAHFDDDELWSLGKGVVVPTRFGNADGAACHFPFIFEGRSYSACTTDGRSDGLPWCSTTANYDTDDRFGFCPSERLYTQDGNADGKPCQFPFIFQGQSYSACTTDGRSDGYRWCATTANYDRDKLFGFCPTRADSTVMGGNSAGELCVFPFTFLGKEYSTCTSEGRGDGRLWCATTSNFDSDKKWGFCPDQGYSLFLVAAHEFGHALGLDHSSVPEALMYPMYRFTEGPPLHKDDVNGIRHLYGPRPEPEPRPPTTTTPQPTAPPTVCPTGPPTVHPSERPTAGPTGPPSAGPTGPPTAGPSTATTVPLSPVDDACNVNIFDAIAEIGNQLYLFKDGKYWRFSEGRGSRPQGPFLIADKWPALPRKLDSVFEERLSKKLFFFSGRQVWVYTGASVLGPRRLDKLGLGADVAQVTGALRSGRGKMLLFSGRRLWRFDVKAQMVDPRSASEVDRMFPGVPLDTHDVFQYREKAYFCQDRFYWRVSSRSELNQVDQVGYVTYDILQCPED
Data set [6] in a line: Drug level in Sprague-Dawley rat model of musculoskeletal syndrome side effect at 2000 mg/kg/day, po after 14 days. To be noted: in vivo. In kind it is ADME, organism-based. Set-up: route oral.
The test system of another data set is Rattus norvegicus. The experiment in a line: Toxicity in Sprague-Dawley rat model of musculoskeletal syndrome side effect assessed as induction of joint fibroplasia at 2000 mg/kg/day, po after 14 days. Details: route oral. To be noted: in vivo, 336 h. In kind it is organism-based. The essentials:
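Sprague-Dawley rats (6/sex) given vehicle or 2000 mg/kg/day orally for 14 days; a non-selective hydroxamate MMP inhibitor at 2000 mg/kg/day as positive control. Calcaneon tendon and femorotibial, tibiotarsal, humeroradial joints taken bilaterally; femorotibial joints formalin-fixed, decalcified, H&E-stained, examined by light microscopy for fibroplasia.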

Chain of Stromelysin-1 (P08254 whole entry, the tested form may be a part): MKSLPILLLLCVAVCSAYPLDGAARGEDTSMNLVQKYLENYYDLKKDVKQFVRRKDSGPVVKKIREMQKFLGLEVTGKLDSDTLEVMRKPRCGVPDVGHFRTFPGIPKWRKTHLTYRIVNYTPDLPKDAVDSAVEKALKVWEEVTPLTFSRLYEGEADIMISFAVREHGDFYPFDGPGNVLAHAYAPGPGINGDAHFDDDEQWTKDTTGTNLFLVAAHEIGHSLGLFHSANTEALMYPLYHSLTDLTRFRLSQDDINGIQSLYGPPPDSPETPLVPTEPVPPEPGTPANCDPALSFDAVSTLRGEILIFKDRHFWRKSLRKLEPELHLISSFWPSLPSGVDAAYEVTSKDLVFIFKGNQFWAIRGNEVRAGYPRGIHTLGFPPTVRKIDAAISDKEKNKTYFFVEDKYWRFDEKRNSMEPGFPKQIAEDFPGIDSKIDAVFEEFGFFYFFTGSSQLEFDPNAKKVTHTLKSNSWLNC
Chain of Macrophage metalloelastase (P39900 whole entry, the tested form may be a part): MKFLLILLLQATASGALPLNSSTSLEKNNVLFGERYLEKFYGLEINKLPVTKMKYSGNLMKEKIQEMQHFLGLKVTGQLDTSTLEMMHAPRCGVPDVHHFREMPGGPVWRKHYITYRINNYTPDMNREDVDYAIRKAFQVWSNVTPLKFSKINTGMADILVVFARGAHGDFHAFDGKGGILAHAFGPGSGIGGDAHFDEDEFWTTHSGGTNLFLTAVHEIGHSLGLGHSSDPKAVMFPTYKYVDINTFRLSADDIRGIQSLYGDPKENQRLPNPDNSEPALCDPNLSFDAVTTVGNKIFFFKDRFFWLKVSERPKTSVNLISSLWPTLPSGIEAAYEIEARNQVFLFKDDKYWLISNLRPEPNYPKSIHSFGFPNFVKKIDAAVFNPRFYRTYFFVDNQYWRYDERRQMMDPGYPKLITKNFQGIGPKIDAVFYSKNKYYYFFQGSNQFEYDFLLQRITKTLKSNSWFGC
Chain of 72 kDa type IV collagenase (P08253 whole entry, the tested form may be a part): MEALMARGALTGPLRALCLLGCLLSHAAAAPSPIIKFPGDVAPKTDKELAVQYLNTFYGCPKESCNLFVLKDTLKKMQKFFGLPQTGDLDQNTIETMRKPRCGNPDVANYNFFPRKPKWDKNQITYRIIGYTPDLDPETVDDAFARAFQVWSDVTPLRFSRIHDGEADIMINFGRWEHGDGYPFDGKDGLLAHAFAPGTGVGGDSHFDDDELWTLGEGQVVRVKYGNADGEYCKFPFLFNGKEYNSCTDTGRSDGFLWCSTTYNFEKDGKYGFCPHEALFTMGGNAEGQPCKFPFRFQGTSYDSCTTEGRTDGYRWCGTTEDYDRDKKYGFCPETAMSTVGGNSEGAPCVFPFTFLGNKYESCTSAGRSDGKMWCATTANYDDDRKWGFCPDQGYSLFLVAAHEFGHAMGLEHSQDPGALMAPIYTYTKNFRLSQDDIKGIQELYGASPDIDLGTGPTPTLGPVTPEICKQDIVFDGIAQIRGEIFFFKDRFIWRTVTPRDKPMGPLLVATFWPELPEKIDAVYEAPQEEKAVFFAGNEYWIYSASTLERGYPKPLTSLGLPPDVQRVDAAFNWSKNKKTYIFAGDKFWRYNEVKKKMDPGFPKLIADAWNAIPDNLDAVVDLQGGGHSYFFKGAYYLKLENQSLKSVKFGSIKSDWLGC
Chain of Neutrophil collagenase (P22894 whole entry, the tested form may be a part): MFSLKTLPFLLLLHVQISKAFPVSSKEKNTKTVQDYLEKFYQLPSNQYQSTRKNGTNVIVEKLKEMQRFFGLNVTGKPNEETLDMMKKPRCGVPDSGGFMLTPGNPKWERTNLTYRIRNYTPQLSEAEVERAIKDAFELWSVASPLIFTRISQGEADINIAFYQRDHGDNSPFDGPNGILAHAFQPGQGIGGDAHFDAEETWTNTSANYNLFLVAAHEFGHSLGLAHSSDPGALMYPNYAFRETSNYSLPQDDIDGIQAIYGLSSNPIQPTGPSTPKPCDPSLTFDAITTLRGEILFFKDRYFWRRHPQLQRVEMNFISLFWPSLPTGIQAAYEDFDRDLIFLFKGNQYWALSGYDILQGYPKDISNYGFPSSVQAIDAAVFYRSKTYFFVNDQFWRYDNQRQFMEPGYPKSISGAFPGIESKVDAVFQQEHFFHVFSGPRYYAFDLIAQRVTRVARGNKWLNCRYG

As for `CNC(=O)[C@H](Cc1c[nH]c2ccccc12)NC(=O)[C@@H](CC(=O)NO)CC(C)C` [ILOMASTAT], the pIC50 was 8.15 at Stromelysin-1; 7.48 against Matrilysin; 8.33 in [1]; 8.29 in data set [2]; 8.47 in data set [3]; 8.28 against Collagenase 3.

With `O=C(OCc1ccccc1)c1cn2c(=O)n(Cc3ccccc3)c(=O)cc2s1`, the pIC50 (at Interstitial collagenase; in data set [4]; against Stromelysin-1; against Matrilysin; against Neutrophil collagenase; in [5]) was below 4.00 each time. The pIC50 in data set [1], in data set [2] and in data set [3] was below 4.00 in each case.

The compound `CC(C)[C@@H](NS(=O)(=O)c1ccc(-c2ccc(Br)cc2)cc1)C(=O)NO` registered an AUC at 336 h in [6] of 94000 ng·h/mL. Besides, in the data set with Rattus norvegicus, the Activity entry is on record as “Toxic”.
